Screening results (PubChem BioAssay)
A selection: hits, their analogues and other compounds. The true share with any hit is near 5.1%.
STAT1 inh – STAT1 signaling inhibitors, primary screen, cell-based, HTS, luciferase reporter | NIH 3T3 STAT1-luciferase reporter, IFN-gamma, luminescence | inhibition, % at 5.5 µM | 200,000 compounds, 0.35% hits | AID 920, 2007;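 active means inhibition above a set limit, the mean inhibition across all tested compounds plus 3 SD, cut at about 34% in these data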
STAT3 act – IL-6 driven STAT3 reporter potentiators, primary screen, U3A cells, luciferase, luminescence, MLSCN library | 190,000 compounds, 0.91% hits | AID 871, 2007 | activation (% of control), % at 5.6 µM | IL-6 STAT3-luciferase reporter; 100% = signal with IL-6 EC80 alone;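 active means activation above the screen-wide mean of compound activation plus 3 SD, cut at about 130% in these data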
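Material: STAT3-luciferase reporter U3A cells. Controls: IL-6-treated wells, 100% activation. Read-out: % activation versus median of IL-6-stimulated wells. Probe or stimulus: IL-6 stimulus at 33 ng/mL final. Timing: compound 1 h, then IL-6 6 h at 37 °C. Signal: reporter luminescence signal.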
STAT1 activator – STAT1 signaling activators, primary screen, cell-based, HTS, luciferase reporter; activation (% of control), % at 5.5 µM; NIH 3T3 STAT1-luciferase reporter, IFN-gamma, luminescence; 100% = IFN-gamma alone, no compound; 200,000 compounds, 2.6% hits;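 active means activation above the screen-wide mean activation plus 3 SD, cut at about 130% in these data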
NF-kB expr up – activators of NF-kB expression in neurons, primary screen, cell-based, HTS; human neuronal cells, NF-kB reporter expression; active compounds read high; fold change at 12.5 µM; 190,000 compounds, 1.6% hits; AID 1239, 2008; in the data active means fold change above about 3.3
STAT3 blocker – IL-6 driven STAT3 reporter inhibitors, primary screen, U3A cells, luciferase, luminescence, MLSCN library | inhibition, % at 5.5 µM | 190,000 compounds, 0.89% hits | IL-6 STAT3-luciferase reporter; host cell line lacks STAT1;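 active means inhibition above the mean inhibition across all screened compounds plus 3 SD, cut at about 44% in these data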
APP 5'UTR act – activators of APP 5'UTR luciferase reporter, primary screen, SH-SY5Y cells | SH-SY5Y APP 5'UTR luciferase reporter, luminescence; zero percent = DMSO vehicle wells | activation, % at 2 µM | 190,000 compounds, 1% hits;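 active means activation above a set limit, based on mean plus 3 SD of controls, cut at about 140% in these data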
Each line names hits and unclear results; the compound was inactive in the other large screens.

O=C(NCCSc1ccccc1)c1ccccc1Cl	STAT1 activator 141, NF-kB expr up 4.7
O=C(NCc1ccc(-c2nc3ccccc3s2)cc1)c1ccc(Br)o1	STAT1 activator 137
Cc1ccc(-c2nc(-c3ccccn3)no2)cc1	STAT1 inh 90, STAT3 blocker 107
COc1ccccc1Nc1nnc(SCc2cc(=O)n3cc(C)ccc3n2)s1	none
O=C(Nc1cnc2ccccn2c1=O)c1ccc(Cl)cc1Cl	STAT1 inh 40.8, STAT3 blocker 70.4, APP 5'UTR act 152.8
Cc1ccc(NC(=O)c2ccc([N+](=O)[O-])o2)cc1C	STAT1 activator 148 (no result: NF-kB expr up)
COC(=O)c1ccc(CSc2nnc(NC(=O)c3cc4c(s3)CCCC4)s2)cc1	none
C/C(=N/NC(=O)c1cccs1)c1cccc(N)c1	none
O=C(COC(=O)c1ccc(F)cc1F)NC1CC1	none
O=C(OCC(=O)c1c[nH]c2ccccc12)C1=COCCO1	STAT1 activator 129.2
O=C(Nc1ccc2c(c1)OCO2)Nc1ccc2c(c1)OCO2	STAT1 activator 141, APP 5'UTR act 136
Cc1ccc2c(c1)N(C(=O)CCC(=O)O)CCO2	none
O=C(Nc1cccc2ccccc12)c1ccc([N+](=O)[O-])s1	NF-kB expr up 3.8
Fc1cccc(C2NN=C(c3ccccc3)S2)c1 (configuration not stated)	STAT1 activator 163, NF-kB expr up 9, APP 5'UTR act 182
COc1ccc(-n2c(C)cc(-c3csc(NC(=O)c4ccc(S(=O)(=O)N(C)C)cc4)n3)c2C)cc1	none
Cc1csc2nc(CSc3nc4ccccc4o3)cn12	none
O=C(c1ccc(Br)cc1)c1cc([N+](=O)[O-])ccc1N1CCCCC1	NF-kB expr up 4.97
CCN(CC)S(=O)(=O)c1cccc(C(=O)N/N=C(\C)c2cccs2)c1	STAT1 activator 128.7
Cc1nn(C)c(C)c1S(=O)(=O)N1CCC(CO)(CC2CCCCO2)CC1 (configuration not stated)	none
CS(=O)(=O)NCCn1ccc2ccccc21	none
CCN(CC)S(=O)(=O)c1ccc(OC)c(NC(=O)CSc2cc(C)ccc2C)c1	none
COc1ccc(/C=C/C(=O)c2cc3c(cc2N)OCO3)cc1	NF-kB expr up 3.8, APP 5'UTR act 145
CN(CC(=O)Nc1ccc(Cl)cc1)c1ccc(S(=O)(=O)N2CCCCC2)cc1[N+](=O)[O-]	none
Oc1ccc(/C=C/c2cc(O)cc(O)c2)cc1	NF-kB expr up 23, APP 5'UTR act 151
O=C(NCc1ccco1)c1ccc(COc2cc(Cl)ccc2Cl)cc1	none
O=C(NCc1cccs1)C1CC(=O)N(c2ccc(Cl)cc2)C1 (configuration not stated)	none
Cc1cc2ccccn2c1C(=O)Nc1ccccc1	STAT3 act 134
CCOc1cc(C(=O)Nc2ccc(NC(C)=O)cc2)ccc1OCC(=O)N1CCCCC1	none
O=C(CN1C(=O)S/C(=C/c2cc(Br)cs2)C1=O)N1CCOCC1	none
O=C(N/N=C/c1ccncc1)c1ccc2c(c1)OCO2	none
Cn1cc(/C=C/C(=O)c2ccccc2)c2ccccc21	APP 5'UTR act 200 (no result: STAT1 inh, STAT3 act, STAT1 activator, NF-kB expr up, STAT3 blocker)
O=C(NCCc1ccccc1)c1cc(=O)[nH]c2ccccc12	none
Cc1nc2c3cnn(-c4ccc(C)c(C)c4)c3ncn2n1	STAT1 activator 148.2, NF-kB expr up 4.26 (no result: APP 5'UTR act)
COc1ccccc1OCCCC(=O)Nc1nccs1	STAT1 activator 134
C(=C\c1nnc2c3ccccc3ncn12)/c1ccccc1	STAT3 act 145, STAT1 activator 148
CC(=O)Nc1ccc2oc(-c3ccccc3)nc2c1	STAT1 activator 150.1, NF-kB expr up 7.64
O=c1[nH]c(SCc2nc3c(cnn3-c3ccccc3)c(=O)[nH]2)nc2ccccc12	STAT3 act 160
CCN1CCc2c(OCC(=O)N3CCCCC3)cccc2C1=O	none
Cc1nn(C)c(C)c1CNC(=O)Nc1ccc(Cl)cc1	STAT1 activator 128.9
Cc1ccc(C(=O)NNC(=S)Nc2cccc3ccccc23)s1	STAT3 act 134, APP 5'UTR act 150
Cn1cc(Cl)c(-c2n[nH]c(=S)n2C2CCCCC2)n1	none
COc1ccc(C(=O)Nc2cc3c(oc2=O)CCCC3=O)cc1	STAT1 activator 138
Cc1cc(F)ccc1NCc1ccc([N+](=O)[O-])cc1	none
CCN(CC)CC(C)OC(=O)COc1ccc(OC)cc1 (configuration not stated)	none
O=C1C(Nc2ccccc2)=C(NS(=O)(=O)c2ccccc2)C(=O)c2ccccc21	STAT3 act 134.2
O=C(CCl)N(Cc1ccccc1)c1ccccc1	none
CN(C)/C=C1/C(=O)N(c2ccc([N+](=O)[O-])cc2)N=C1c1ccccc1	STAT1 activator 144
CCCCOC(=O)c1ccc(NC(=O)/C=C/c2cccs2)cc1	none
CCC(=O)Nc1cccc(NC(=S)NC(=O)c2cccs2)c1	STAT1 activator 132.5
COc1cc(/C=N/NC(=O)c2cc(-c3c(C)nn(-c4ccccc4)c3C)n[nH]2)ccc1O	STAT3 act 236.3, STAT1 activator 209.2
N#Cc1ccc(N2Cc3ccccc3C2=NC(=O)c2cccnc2Cl)cc1	NF-kB expr up 5.05
CCOC(=O)C1CCN(c2c(NCc3ccc(C(=O)N(C)Cc4ccccc4)cc3)c(=O)c2=O)CC1	none
O=C(N/N=C/c1ccc(OCc2ccccc2)cc1)c1cccs1	STAT1 activator 140
COc1ccc(NC(=O)CC2C(=O)N(c3ccc(OC)cc3)C(=O)N2Cc2ccc(OC)c(OC)c2)cc1 (configuration not stated)	none
O=[N+]([O-])c1cc(/C=N/NC(=S)Nc2ccccc2Cl)ccc1Cl	none
O=C(O)c1ccc(-c2nc(-c3ccccc3Cl)cs2)cc1	STAT1 activator 134.3
CC(=O)c1nc2ccccc2n1CCc1ccccc1	none
COc1ccc(CN2CC(=O)N(c3ccc(C)c(C)c3)C2=S)cc1OC	none
Cc1ccc(/C=N/NC(=O)CCn2nc(C)cc2C)c(C)c1	none
NC(=O)c1c(NC(=O)c2cccnc2)sc2c1CCCC2	STAT1 activator 134
c1ccc(-c2ccc(-c3nc(-c4ccccn4)no3)cc2)cc1	STAT1 inh 92, STAT3 blocker 109
CSc1ccc(C2c3[nH]c4ccccc4c3CCN2C(=O)c2cc(C)n(C)n2)cc1 (configuration not stated)	STAT3 act 148, STAT1 activator 132
Clc1ncnc2c1oc1ccccc12	STAT3 act 134, STAT1 activator 142
CC(C)(C)NC(=S)NNC(=O)c1ccc2ncccc2c1	STAT1 activator 136.1
c1ccc(-c2nnc3ccc(N4CCC5(CC4)OCCO5)nn23)cc1	NF-kB expr up 3.6
Cc1ccc(NC(=S)N2CCN(S(=O)(=O)c3c(F)cccc3F)CC2)cc1C	none
COc1ccc(-c2ncncc2-c2csc(C)n2)c(O)c1OC	none
O=C(OCC(=O)N1CCOCC1)c1ccccc1SCC(=O)N1CCCC1	none
CCn1nnc(NC(=O)c2ccc(-c3ccccc3[N+](=O)[O-])o2)n1	none
